Data set [1] deals with Candida parapsilosis. Nature of the data set: Antifungal activity against anidulafungin-resistant Candida parapsilosis isolate 22019 assessed as growth inhibition after 24 to 48 hrs by CLSI microbroth dilution method. Type of data set: functional. The following applies: Lodderomyces parapsilosis. The method, boiled down:
(§1)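 Microbroth dilution per CLSI M27-A3. Isolates subcultured for purity, incubated at 35 °C; five colonies >1 mm suspended in saline, adjusted to 0.5 × 10³ to 2.5 × 10³ in RPMI 1640 buffered to pH 7.0 with 0.165 M MOPS. Compounds diluted in RPMI to final […]. Read visually after 24 h and 48 h at 35 °C; MIC judged by turbidity against drug-free growth control.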

In data set [2] the test system is Candida parapsilosis. The data set can be described thus: Antifungal activity against anidulafungin-resistant Candida parapsilosis ANF8 assessed as growth inhibition after 24 to 48 hrs by CLSI microbroth dilution method. Type of data set: functional. The settings on record: Lodderomyces parapsilosis. An outline of the steps: as §1
The test system of data set [3] is Nakaseomyces glabratus. Nature of the data set: Antifungal activity against fluconazole-resistant Candida glabrata isolate 6258 assessed as growth inhibition after 24 to 48 hrs by CLSI microbroth dilution method. The class given is functional. An outline of the steps: as §1
A general note: Broth dilution looks for growth in wells or tubes with falling amounts of substance.

The subject of data set [4] is Nakaseomyces glabratus. The data set can be described thus: Antifungal activity against voriconazole-resistant Candida glabrata clinical isolate 730 assessed as growth inhibition after 24 to 48 hrs by CLSI microbroth dilution method. The class given is functional. The method, boiled down: as §1
Data set [5] concerns Nakaseomyces glabratus. The data set can be described thus: Antifungal activity against voriconazole-resistant Candida glabrata clinical isolate 724 assessed as growth inhibition after 24 to 48 hrs by CLSI microbroth dilution method. The class given is functional. An outline of the steps: as §1
Data set [6] has as its system Candida albicans. Nature of the data set: Antifungal activity against azole-resistant Candida albicans clinical isolate 7.O.A assessed as growth inhibition after 24 to 48 hrs by CLSI microbroth dilution method. Type of data set: functional. An outline of the steps: as §1
Data set [7] concerns Candida albicans. Nature of the data set: Antifungal activity against fluconazole-resistant Candida albicans clinical isolate 5.O.A assessed as growth inhibition after 24 to 48 hrs by CLSI microbroth dilution method. Type of data set: functional. The method, boiled down: as §1
In data set [8] the test system is Candida albicans. The data set can be described thus: Antifungal activity against caspofungin-resistant Candida albicans assessed as growth inhibition after 24 to 48 hrs by CLSI microbroth dilution method.
The nature of data set [9]: Cytotoxicity against mouse NIH/3T3 cells assessed as cell viability at 62.5 ug/mL after 24 hrs by MTT assay relative to control. The class given is cell-based, NIH3T3. The settings on record: read-out: Activity. An outline of the steps:
(§2)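 NIH/3T3 fibroblasts kept in DMEM with 10% fetal calf serum, penicillin/streptomycin, 37 °C, 5% CO2. Cells seeded at 2 × 10⁴ cells/mL, grown 24 h, then given compound (DMSO stock diluted in medium, final DMSO <0.1%) for 24 h. MTT at 0.5 mg/mL final added for 4 h, formazan dissolved in DMSO, absorbance read at 540 nm. Triplicate wells, mean ± SD, assay run twice.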
For orientation: Formazan colour is commonly taken as a measure of viable cells.

A short description of data set [10]: Cytotoxicity against mouse NIH/3T3 cells assessed as cell viability at 31.3 ug/mL after 24 hrs by MTT assay relative to control. Type of data set: cell-based, NIH3T3. The following applies: read-out: Activity. An outline of the steps:
as §2

Data set [11] can be described thus: Cytotoxicity against mouse NIH/3T3 cells assessed as cell viability at 1 ug/mL after 24 hrs by MTT assay relative to control. The settings on record: read-out: Activity. The class given is cell-based, NIH3T3. The method, boiled down:
as §2

Data set [12] in a line: Cytotoxicity against mouse NIH/3T3 cells assessed as cell viability at 0.5 ug/mL after 24 hrs by MTT assay relative to control. The class given is cell-based, NIH3T3. The settings on record: read-out: Activity. The method, boiled down: as §2

≈ marks a conversion by molar mass, not a printed value.

By MIC is commonly meant the smallest concentration in the dilution series that meets the test's criterion for growth inhibition. Regarding `C/C(=N\Nc1nc([C@@H]2CCCN2C(=O)OCc2ccccc2)cs1)c1ccc2c(c1)CCC2`, the MIC in data set [1], in data set [2], in data set [3], in data set [4], in data set [5] and in [6] was more than 16 µg/mL throughout. For the same molecule, the MIC in [7] and in data set [8] was more than 16 µg/mL throughout.
On to `COc1ccc(O)c(-c2csc(N/N=C/c3ccc4c(c3)OCO4)n2)c1`, for which the MIC in data set [1], in [2], in data set [3], in data set [4], in data set [5] and in data set [6] was more than 16 µg/mL in each case. In addition, the MIC in [7] and in data set [8] was more than 16 µg/mL throughout.
Consider `COc1ccc(O)c(-c2csc(NN=C3CCCCC3)n2)c1`, for which the MIC was 16 µg/mL (≈ 50.4 µM) in data set [1]; more than 16 µg/mL in [2]; 16 µg/mL (≈ 50.4 µM) in data set [3]; 8 µg/mL (≈ 25.2 µM) in data set [4]; more than 16 µg/mL in [5]; more than 16 µg/mL in [6]. In addition, the MIC in data set [7] and in [8] was more than 16 µg/mL throughout.
In the case of `COc1ccc(O)c(-c2csc(N/N=C/c3ccc4ccccc4c3)n2)c1`, in data set [9], the viability at 24 h, 62.5 ug/mL worked out at 52.7%. In data set [10], the viability at 24 h, 31.3 ug/mL was 45.3%. Moreover, the viability at 24 h, 1 ug/mL in data set [11] was 69.2%. For the same molecule, the viability at 24 h, 0.5 ug/mL in [12] stood at 83.7%. Besides, the minimal inhibitory concentration (MIC) in data set [1] is more than 16 µg/mL; in data set [2], more than 16 µg/mL; in data set [3] it was more than 16 µg/mL; in data set [4], more than 16 µg/mL; in data set [5], more than 16 µg/mL; in [6], 2 µg/mL (≈ 5.33 µM). The minimal inhibitory concentration (MIC) in [7] and in [8] was more than 16 µg/mL in each case.
Regarding `COc1ccc(O)c(-c2csc(N/N=C/c3c[nH]c4ccccc34)n2)c1`, the viability at 24 h, 62.5 ug/mL in data set [9] turned out to be 50.2%. The viability at 24 h, 31.3 ug/mL in [10] is 70.6%. In addition, the viability at 24 h, 1 ug/mL in data set [11] came to 80.6%. The viability at 24 h, 0.5 ug/mL in data set [12] was determined as 91.9%. Further, the minimal inhibitory concentration (MIC) in data set [1] is more than 16 µg/mL; in data set [2], 0.25 µg/mL (≈ 0.686 µM); in data set [3], more than 16 µg/mL; in data set [4], 0.5 µg/mL (≈ 1.37 µM); in [5] it was more than 16 µg/mL; in data set [6], 0.5 µg/mL (≈ 1.37 µM). Further, the minimal inhibitory concentration (MIC) in data set [7] is 0.25 µg/mL (≈ 0.686 µM); in data set [8] it was 2 µg/mL (≈ 5.49 µM).
In the case of `COc1ccc(O)c(-c2csc(N/N=C/c3cnc4ccccn34)n2)c1`, the minimal inhibitory concentration (MIC) in data set [1], in [2], in [3], in data set [4], in [5] and in data set [6] was more than 16 µg/mL each time. Further, the MIC in data set [7] and in [8] was more than 16 µg/mL throughout.
For `COc1ccc(O)c(-c2csc(N/N=C/c3cc4ccccc4o3)n2)c1`, the minimal inhibitory concentration (MIC) in [1], in [2], in data set [3], in data set [4], in data set [5] and in [6] was more than 16 µg/mL each time. For the same molecule, the minimum inhibitory concentration (MIC) in data set [7] and in data set [8] was more than 16 µg/mL each time.
Regarding `COc1ccc(O)c(-c2csc(N/N=C/c3cc[nH]c3)n2)c1`, the minimum inhibitory concentration (MIC) was 16 µg/mL (≈ 50.9 µM) in data set [1]; more than 16 µg/mL in [2]; more than 16 µg/mL in data set [3]; 16 µg/mL (≈ 50.9 µM) in [4]; 8 µg/mL (≈ 25.4 µM) in data set [5]; more than 16 µg/mL in [6]. Also, the minimum inhibitory concentration (MIC) in data set [7] and in data set [8] was 16 µg/mL (≈ 50.9 µM) each time.
For the molecule `COc1ccc(O)c(-c2csc(N/N=C/c3ccco3)n2)c1`, the minimum inhibitory concentration (MIC) in [1], in data set [2], in [3], in [4], in [5] and in data set [6] was more than 16 µg/mL throughout. For the same molecule, the MIC in data set [7] and in [8] was more than 16 µg/mL throughout.

For the origin of these results see ChEMBL document CHEMBL2331219, “Synthesis and anti-Candida activity of novel 2-hydrazino-1,3-thiazole derivatives” (Bioorg Med Chem Lett, 2013).
